Assay results: PMC12800337 (Nature Communications, 2025)
Where a SMILES comes first, the peptide text is derived from it. The star is where a group is joined. 5FAM = O=C1OC2(c3ccc(O)cc3Oc3cc(O)ccc32)c2ccc(C(=O)*)cc21; βAla = NCCC(=O)O; X1 = OB(O)C*

Experiments:
[1] = Stability of BA-modified proteins as lyophilized powder; assay type: physicochemical; conditions: purified protein, confirmed by deconvoluted mass
S. aureus (MTCC 7443) = test: S. aureus staining, flow cytometry median fluorescence; assay type: cell-based, Staphylococcus aureus; conditions: 2 µM, PBS pH 7.4, 30 min, washed, flow cytometry median value
[2] = Serum stability assay of peptides; assay type: in vitro ADME; conditions: human serum, fluorophore unlabeled peptides, HPLC
Outline: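 Test peptide incubated in human serum; the remaining intact peptide was monitored by HPLC to derive half-life. Mean ± SEM from 3 independent replicates.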

A549 = test: Mammalian cell staining, confocal microscope; assay type: cell-based; conditions: P2 5 µM, compared to the brightness detected on S. aureus
Outline: (§1)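 Cells at 70% confluence detached with trypsin-EDTA and seeded at 1 × 10⁵ cells/well in glass-bottom dishes, then grown for 24 h. Medium replaced with PBS containing fluorescein-labelled test peptide; incubated 30 min at 37 °C. Washed three times with PBS, given fresh medium, imaged by confocal microscopy (40× oil, argon laser at 10%). Representative of 2 independent experiments.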

E. coli (MTCC 1687) = test: E. coli staining; assay type: cell-based; conditions: P2 5 μM, confocal microscope
Outline: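 E. coli and S. aureus each diluted 1:100 from secondary culture and grown to OD₆₀₀ 0.4, then mixed and pelleted at 5000 × g. Pellet incubated with fluorescein-labelled test peptide in PBS (pH 7.4) at 37 °C for 30 min. Washed twice in PBS, resuspended in 100 µL PBS, imaged by confocal microscopy (40× oil, argon laser). Representative of 2 independent experiments.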

S. aureus [3] = test: Confocal imaging of stained S. aureus; assay type: cell-based, Staphylococcus aureus; conditions: confocal optical sectioning of stained S. aureus cells
Outline: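 S. aureus (MTCC 7443) incubated with fluorescein-labelled test peptide for 30 min at 37 °C, washed three times in PBS. 5 µL of cells pressed under a coverslip on a glass slide to a single cell layer. Imaged by laser-scanning confocal microscopy with optical sectioning: 40× oil objective, argon laser at 10% power, gain 900–1100 HV, offset −0.5%. Representative of 2 independent experiments.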

HEK 293 = test: Mammalian cell staining, confocal microscope; assay type: cell-based, human; conditions: P2 5 µM, compared to the brightness detected on S. aureus
Outline: as §1

S. aureus [4] = test: Mannitol inhibition assay of Fl-P2 binding; assay type: cell-based, Staphylococcus aureus; conditions: 50 mM mannitol, P2 2 µM, flow cytometry

lysozyme-BA: lysozyme with methylene-BA conjugates at Cys6 and Cys115 (major product)
stability as a lyophilized powder (in words) [1]: stable for over a week

TGRAKRRMCYNRR-NH2 [P1]
S. aureus staining efficiency relative to P0 and P3 (S. aureus (MTCC 7443)): ~ 8 fold

BSA-BA: BSA with methylene-BA at a single free thiol site
stability as a lyophilized powder (in words) [1]: stable for over a week

CSCC[C@H](NC(=O)[C@H](CCCNC(=N)N)NC(=O)[C@H](CCCNC(=N)N)NC(=O)[C@H](CCCCN)NC(=O)[C@H](C)NC(=O)[C@H](CCCNC(=N)N)NC(=O)CNC(=O)[C@@H](NC(=O)CCNC(=O)c1ccc2c(c1)C(=O)OC21c2ccc(O)cc2Oc2cc(O)ccc21)[C@@H](C)O)C(=O)N[C@@H](CSCB(O)O)C(=O)N[C@@H](Cc1ccc(O)cc1)C(=O)N[C@@H](CSCB(O)O)C(=O)N[C@@H](CCCNC(=N)N)C(=O)N[C@@H](CCCNC(=N)N)C(N)=O [P2] ({5FAM-βAla}-TGRAKRRMC(X1)YC(X1)RR-NH2)
serum half-life relative to parent UBI peptide (P0) [2]: around 14 times | S. aureus staining efficiency relative to P0 and P3 (S. aureus (MTCC 7443)): ~ 40 fold | staining of A549 cells (A549): minimal staining | staining of E. coli (E. coli (MTCC 1687)): no significant staining | uptake in bacterial cytosol (optical sectioning) (S. aureus [3]): uptake of P2 in bacterial cytosol | staining of HEK 293 cells (HEK 293): minimal staining | staining ability of P2 after mannitol complexation (reduced to) (S. aureus [4]): ~ 60%
